# High-throughput results (PubChem BioAssay)
# XBP1 UPR activ: activators of adaptive arm of unfolded protein response (XBP1); 330,000 tested, 0.33% active; activation, % at 20 µM; CHO-XBP1 luciferase reporter, IRE1-XBP1 UPR activation, luminescence; percent of tunicamycin response, DMSO as zero; AID 463104;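 active = versus positive control, 20 µM dose yields 30% or more activation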
#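 assay system = CHO-XBP1 luciferase reporter cells | amount = 1000 cells/well | buffer or medium = F12 plus 10% FBS | compound dosing = single point, 20 µM final compound, 1% DMSO | incubation = 16-18 h cell attachment at 37 °C, then 6 h compound exposure | detection = Steady-Glo luminescence read | controls = tunicamycin 10 µg/mL and vehicle-only wells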
# CHOP inh: inhibitors of CHOP induction in ER stress response | CHO-K1 CHOP-promoter luciferase, tunicamycin-induced, 15-18 h | inhibition, % at 10 µM | 220,000 tested, 3.8% active;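 active = compounds that reduced the stress-induced luciferase reporter signal by more than about 70% of percent inhibition, limit read from the data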
# B2AR ag: activates human beta-2 adrenergic receptor causing internalization | Am2.2-beta2AR cells, FAP receptor internalization, flow cytometry | response, % (test concentration not listed) | 340,000 tested, 0.43% active;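 active = response above a set limit, near 3 SD of response in nonfluorescent compounds, cut at about 42% in these data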
# VLA-4 inh: inhibition in a human VLA-4 binding assay; P13612; VLA-4 expressing cells, ligand binding flow cytometry; inhibition, % (about 7 µM as worked out from the volumes in the protocol); 330,000 tested, 0.2% active; AID 2557; in the data active = inhibition above about 50%
# CHOP UPR activ: apoptotic UPR (CHOP) activation; CHO-CHOP luciferase reporter, luminescence; percent of tunicamycin response over DMSO baseline; activation, % at 10 µM; 330,000 tested, 0.34% active;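 active = at 10 µM dose, activation of 40% or more, normalized to positive control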
#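 measured by = luciferase luminescence | assay system = CHO-CHOP cells, stable luciferase reporter of PERK-eIF2a-CHOP signalling | amount = 500 reporter cells seeded per well | timing = 6 h compound exposure at 37 °C after overnight seeding | controls = positive tunicamycin 10 µg/mL, negative DMSO alone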
# XBP1 UPR conf: adaptive UPR (XBP1) activation, confirmed; shares compounds with XBP1 UPR activ; CHO-XBP1 IRE1-XBP1 luciferase reporter, luminescence; activation, % at 20 µM; 1,000 tested, 63% active;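 active = reporter signal at least 30% of the positive control's activation in two or more of four replicate wells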
# A number is an active result; – = inactive; · = not tested or not shown; ! = repeats disagree. This excerpt belongs to a sample that is enriched for hits.
SMILES,XBP1 UPR activ,CHOP inh,B2AR ag,VLA-4 inh,CHOP UPR activ,XBP1 UPR conf
Cc1ccc(/C=C2/Sc3ccc(C(=O)N4CCN(c5ccccn5)CC4)cc3NC2=O)cc1,–,·,–,–,–,·
Cc1ccc(-c2ccnc(-c3ccc(O)cc3)n2)cc1,33.7,–,–,–,–,35.8
CCOC(=O)/C(=N\Nc1ccc(C(C)=O)cc1)c1csc(Nc2ccccc2)n1,46.1,–,–,–,–,93.9
COC(=O)c1c(NC(=S)NN2CCN(C)CC2)sc2c1CCC(C)C2 (stereo not drawn),34,–,–,–,–,–
CCOC(=O)c1c(NC(=O)CSc2nnc3c(n2)[nH]c2ccc(F)cc23)sc(C(C)=O)c1C,62,–,–,–,–,51
CCOc1ccc(-n2c(SCC(=O)Nc3nccs3)nc3c(c2=O)SCC3)cc1,75.0,–,–,–,–,–
CC(C)(c1ccccc1)c1ccc(OCC(O)CNC2CCN(Cc3ccccc3)CC2)cc1 (stereo not drawn),53.2,–,–,–,–,–
COC(=O)C1=C(C)N(Cc2ccccc2)C(=NCc2ccccc2)N[C@H]1c1cccc(C(F)(F)F)c1,30.3,·,–,–,–,–
O=C(Nc1cccnc1)/C(N=Nc1ccc(Cl)c(C(F)(F)F)c1)=C(\O)c1ccccc1,49,–,–,–,–,–
Cc1ccc(/C=C2\OC(=O)c3ccccc32)cc1,–,–,–,–,–,·
COC(=O)C1=C(C)N=C2SC(C)C(=O)N2C1c1ccc(C(=O)OC)cc1 (stereo not drawn),–,–,–,–,–,·
Cc1cccn2c(=O)c(C=O)c(NCc3ccccc3)nc12,–,–,–,–,–,·
CC1(C)CC(=O)C(C=Nc2ccc3cn[nH]c3c2)=C(O)C1,30.4,–,–,–,–,–
OCCCn1c(C2CCCN2c2nc(-c3ccc(F)cc3)cs2)nc2cc(Cl)c(N3CCCCC3)cc21 (stereo not drawn),100,·,–,–,–,48
O=C(Nc1cccc(Cl)c1)c1nc[nH]c1C(=O)NCCCCNC(=O)c1[nH]cnc1C(=O)Nc1cccc(Cl)c1,60,·,–,–,–,–
COc1cc(/C=C(\C#N)C(=O)Nc2cccc(C(=O)O)c2)ccc1OCc1ccc(Cl)cc1,–,·,–,–,–,·
CCOCCCNC(=O)C1(O)c2cc(Br)ccc2NC(=O)N1c1ccc(OCC)cc1 (stereo not drawn),–,·,–,–,–,·
Cc1ccccc1OCC(O)CNC1CCC(NCC(O)COc2ccccc2C)CC1 (stereo not drawn),43.1,·,–,–,56.4,–
C=C(C)[C@@H]1CC[C@]2(C(=O)O)CC[C@]3(C)C(CCC4[C@@]5(C)CC[C@H](O)C(C)(C)C5CC[C@]43C)C12 (stereo partly drawn),40,·,–,–,–,–
CSCCC(NC(=O)c1ccccc1)C(=O)OCC(=O)NCc1ccco1 (stereo not drawn),–,·,–,–,–,·
COc1coc(C(O)CN)cc1=O (stereo not drawn),–,–,–,–,–,·
Cc1ccc(O)c(NC(=S)NC(=O)Cc2ccc(Cl)cc2)c1,52,·,–,–,–,86
CCCCCOCC(O)CCC(=O)NN (stereo not drawn),34.4,–,–,–,–,–
COc1cc(C(=O)Oc2cc(C)cc(C)c2)cc(OC)c1OC,–,–,–,–,–,·
CN(CC(=O)Nc1ccc(Cl)cc1)C(=O)CNC(=O)Cc1cccc2ccccc12,–,·,–,–,–,·
SMILES,XBP1 UPR activ,CHOP inh,B2AR ag,VLA-4 inh,CHOP UPR activ,XBP1 UPR conf
CCOC(=O)C1=C(C)N=C2SC(C(=O)OC)=CC(=O)N2C1c1ccc(F)cc1 (stereo not drawn),131.6,–,–,–,–,103.4
N#Cc1ccc(-c2ccc(F)cc2)nc1Oc1ccc(Cl)c(Cl)c1,37.7,–,–,–,–,–
CCc1ccc2[nH]c3nc(SCC(=O)NNC(=O)c4ccc(C(C)(C)C)cc4)nnc3c2c1,60,89,–,–,–,42
CCC(=O)N1CCN(c2ccc(NC(=O)c3ccc([N+](=O)[O-])o3)cc2Cl)CC1,·,–,–,·,·,·
COc1ccccc1CCNC(=O)C1CCC(=O)N(C2CCCCCC2)C1 (stereo not drawn),–,·,–,–,–,·
CCc1ccc2[nH]c3nc(SCc4nnc(-c5ccc(C)cc5)o4)nnc3c2c1,95,–,–,–,–,93
CC(C)=CCc1c2c(c3occ(-c4ccc(O)cc4)c(=O)c3c1O)C=CC(C)(C)O2,55.7,76.3,–,–,–,49.5
O=C(CN1CCCCC1)Nc1c2c(nc3ccccc13)N(c1ccccc1)CC2,56,86,–,–,–,–
COc1ccc(/C=C2\SC(=S)N(CCCC(=O)Nc3cc(C)on3)C2=O)cc1OC,42,·,–,–,–,–
COc1ccc(S(=O)(=O)N2CCOCC2)cc1NC(=O)/C=C/c1ccc(F)cc1,–,·,–,·,–,·
N#Cc1ccccc1S(=O)(=O)N1CCN(CC(O)CN2CCOCC2)CC1 (stereo not drawn),–,·,–,–,–,·
COc1ccc(C2CC(c3ccccc3)=NN2C(=O)CSc2nnnn2-c2cccc(C)c2)cc1 (stereo not drawn),–,·,–,–,–,·
O=C(CNC(=O)c1ccc(-c2ccccc2)cc1)Nc1cccc(CO)c1,–,·,–,–,–,·
COc1ccc(C(C(=O)NC2CCCC2)N(C(=O)c2snc(-c3ccc(F)cc3)c2N)c2cccc(F)c2)cc1 (stereo not drawn),37,–,–,–,–,–
COc1ccc(CNC2CC(C)N(C)CC2C)cc1OC (stereo not drawn),–,·,–,–,–,·
CC(C)C(=O)Nc1cccc(NC(=S)NC(=O)c2ccc([N+](=O)[O-])cc2)c1,–,–,–,–,–,·
CC1CCC(C(C)C)C(OC(=O)Cn2c(-c3ccc(Cl)cc3)[n+](C)c3ccccc32)C1 (stereo not drawn),87,–,–,–,–,86
COc1ccc(Cc2nnc(N/N=C/c3ccc(N(C)C)cc3)[nH]c2=O)cc1OC,31,–,–,–,–,51
O=C(CCn1c2c(c3ccccc31)CCCC2)NNC(=O)c1ccccc1Cl,36,–,–,–,–,–
O=C(NC(=S)Nc1cc(-c2nc3ccccc3[nH]2)ccc1Cl)c1ccc2c(c1)OCO2,96,94,–,–,–,164
Cc1ccc(/C=C2/Sc3ccc(C(=O)NCc4ccccn4)cc3NC2=O)cc1,32.0,·,–,–,–,–
N#C/C(=C\c1ccc(N2CCCC2)c([N+](=O)[O-])c1)c1nc2ccccc2[nH]1,111,–,–,–,–,71
CCOc1ccc(-c2cc(C(=O)NCCCn3ccnc3)c3ccccc3n2)cc1,–,–,–,–,–,·
COc1cc(S(=O)(=O)Nc2ccc3nc(C)sc3c2)ccc1NC(C)=O,–,·,–,–,–,·
Cc1ccc(NC(=O)c2cccc(S(=O)(=O)N3CCc4ccccc4C3)c2)nc1,–,·,–,–,–,·
